Type in all cases: functional
The test system of assay [1] is Enterococcus faecium. Nature of the assay: Antimicrobial activity against Enterococcus faecium CCT 5079 after 48 hrs by TTC staining method. To be noted: CCT 5079, 48 h. In short, it runs like this: (§1)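 Bacteria grown overnight at 36 °C on nutrient agar. Cells suspended in 0.85% NaCl to McFarland 0.5 (checked at 580 nm), then diluted to 10^4 CFU/mL. Broth microdilution in Mueller-Hinton broth, in duplicate. Samples tested at 1.0-0.016 mg/mL; chloramphenicol and nystatin references at 0.25-0.002 mg/mL. Incubated 36 °C for 48 h, then 0.5% TTC added. MIC is the lowest concentration inhibiting visible growth by TTC staining.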

Assay [2] concerns Prescottella equi. The experiment in a line: Antimicrobial activity against Rhodococcus equi ATCC 6939 after 48 hrs by TTC staining method. As to conditions: Rhodococcus (subgen. Prescottella) equi, ATCC 6939, 48 h. The method, boiled down: as §1
The test system of assay [3] is Bacillus subtilis. The experiment in a line: Antimicrobial activity against Bacillus subtilis ATCC 5061 after 48 hrs by TTC staining method. To be noted: ATCC 5061, 48 h. The method, boiled down: as §1
The test system of assay [4] is Pseudomonas aeruginosa. The experiment in a line: Antimicrobial activity against Pseudomonas aeruginosa ATCC 13388 after 48 hrs by TTC staining method. As to conditions: ATCC 13388, 48 h. The method, boiled down: as §1
The subject of assay [5] is Staphylococcus aureus. Nature of the assay: Antimicrobial activity against Staphylococcus aureus ATCC 6538 after 48 hrs by TTC staining method. To be noted: ATCC 6538, 48 h. The method, boiled down: as §1
Assay [6] relates to Salmonella enterica. The experiment in a line: Antimicrobial activity against Salmonella choleraesuis ATCC 10708 after 48 hrs by TTC staining method. To be noted: ATCC 10708, 48 h. In short, it runs like this:
as §1

The subject of assay [7] is Staphylococcus epidermidis. The experiment in a line: Antimicrobial activity against Staphylococcus epidermidis ATCC 12228 after 48 hrs by TTC staining method. As to conditions: ATCC 12228, 48 h. The method, boiled down: as §1
The subject of assay [8] is Micrococcus luteus. The experiment in a line: Antimicrobial activity against Micrococcus luteus ATCC 4968 after 48 hrs by TTC staining method. As to conditions: ATCC 4968, 48 h. The method, boiled down:
as §1

For assay [9], the system named is Escherichia coli. The experiment in a line: Antimicrobial activity against Escherichia coli ATCC 11775 after 48 hrs by TTC staining method. To be noted: ATCC 11775, 48 h. In short, it runs like this: as §1
For assay [10], the system named is Enterococcus hirae. The experiment in a line: Antimicrobial activity against Enterococcus hirae ATCC 10541 after 48 hrs by TTC staining method. To be noted: ATCC 10541, 48 h. In short, it runs like this: as §1
The test system of assay [11] is Candida albicans. The experiment in a line: Antimicrobial activity against Candida albicans ATCC 10231 after 48 hrs by TTC staining method. The method, boiled down:
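Yeast grown on Sabouraud dextrose agar. Cells suspended in 0.85% NaCl to McFarland 0.5 (checked at 580 nm), then diluted to 10^4 CFU/mL. Mueller-Hinton broth microdilution, in duplicate. Samples tested at 1.0-0.016 mg/mL; chloramphenicol and nystatin references at 0.25-0.002 mg/mL. Incubated 48 h at 36 °C, then 0.5% TTC added. MIC is the lowest concentration preventing visible growth by TTC stain.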

≈ marks a conversion by molar mass, not a printed value.

The record followed here is ChEMBL document CHEMBL1153809, “7,7-Dimethylaporphine alkaloids from the stem of Guatteriopsis friesiana” (2009).

What is called MIC is the lowest concentration found to suppress growth.

Take `O=C(N[C@H](CO)[C@H](O)c1ccc([N+](=O)[O-])cc1)C(Cl)Cl` [CHLORAMPHENICOL]: the minimum inhibitory concentration (MIC) in assay [1] was found to be 70 µg/mL (≈ 217 µM); in assay [2], 40 µg/mL (≈ 124 µM); in [3] it was 20 µg/mL (≈ 61.9 µM); in assay [4], 850 µg/mL (≈ 2630 µM); in assay [5], 20 µg/mL (≈ 61.9 µM); in [6] it was 60 µg/mL (≈ 186 µM). Also, the MIC in assay [7] was 40 µg/mL (≈ 124 µM); in [8], 50 µg/mL (≈ 155 µM); in [9], 40 µg/mL (≈ 124 µM); in [10] it was 120 µg/mL (≈ 371 µM).
As to `O=C1c2ccccc2-c2c3c(cc4ccnc1c24)OCO3` [LIRIODENINE], the MIC in assay [1] is 150 µg/mL (≈ 545 µM); in assay [2], 10 µg/mL (≈ 36.3 µM); in assay [3], 500 µg/mL (≈ 1820 µM); in [4] it was greater than 1000 µg/mL; in assay [5], greater than 1000 µg/mL; in [6], greater than 1000 µg/mL. Also, the minimum inhibitory concentration (MIC) in assay [8] is 150 µg/mL (≈ 545 µM); in assay [9], greater than 1000 µg/mL; in assay [10], 600 µg/mL (≈ 2180 µM); in [11] (ATCC 10231, 48 h) it was greater than 1000 µg/mL.
Take NYSTATIN: in [11], the MIC was found to be 50 µg/mL.
